Source: PubChem
Shown are actives, neighbours in structure and some others; about 9.4% of the full set was active somewhere.
Beta cell apopt – beta cell apoptosis inhibition. INS-1E cytokine-induced death, ATP luminescence, 48 h; percent of positive-control rescue, neutral wells zero. protection from apoptosis, % (concentration not given with the values). 300,000 tested, 0.8% active;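 active means Every replicate reaches about 75%, or at least half do and their mean reaches it too, limit read from the data; inconclusive means At least half of replicates reach the limit but their mean does not; inactive means Under half of replicates reach the limit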;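 further: 0% = cytokine-treated negative control wells and 100% = positive control rescue; higher means more ATP so stronger rescue from cytokine killing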
T cruzi repl – blocks replication of Trypanosoma cruzi; T. cruzi beta-gal in NIH3T3, luminescence, 90 h; inhibition, % (test concentration not listed); 300,000 tested, 1.4% active;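 active means mean inhibition across valid replicates above about 55%, limit read from the data; inconclusive means mean below that limit but half or more replicates reach it; inactive means mean below it, under half of replicates reach it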;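 further: signal also drops with host cell toxicity which is not excluded here; 0% = plate median of DMSO wells and 100% = zero luminescence signal; higher percent means less beta-gal luminescence so fewer parasites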
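Assay system: NIH/3T3 host cells with β-galactosidase reporter T. cruzi; input: 5,000 host fibroblasts per well; compound: single 50 nL compound addition per well in DMSO; timing: ≥90 h infection period, 3 h prior cell attachment; measured by: GalScreen β-gal luminescence, detergent lysis, 60 min; evaluation: percent inhibition of parasite-derived β-gal signal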
SKKanGAS inh – inhibitors of SKKanGAS S. pyogenes growth in kanamycin (SK-promoter or general growth effect); inhibition, % at 7.5 µM; AID 1662; BacTiter-Glo, 6 h; 300,000 tested, 1.3% active;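 active means mean replicate score, as percent of positive control median, at least 50; inconclusive means mean below 50 but one replicate at or above 50; inactive means mean and every replicate below 50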;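 further: strain carries kanamycin resistance gene driven by streptokinase promoter and grows in 40 µg/ml kanamycin; loss of luminescence reflects streptokinase promoter inhibition or plain growth inhibition; 0% = median of DMSO wells and 100% = positive control at its reference dose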
CSC inhib – blocks cancer stem cells. 300,000 tested, 1.1% active. cancer stem cell-like cells viability, luminescence. AID 2717. inhibition, % at 7.5 µM; in the data active means inhibition above about 75%; inconclusive means no clear call, values can overlap the other calls; tested in HMLE shEcad cells
L major viab – inhibitors of Leishmania major promastigote growth; inhibition, % at 10 µM; 200,000 tested, 9% active; Leishmania major promastigotes, resazurin fluorescence viability; in the data active means inhibition above about 50%;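 further: promastigotes grown with compound for 44 hours at 28 °C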
Mdm2-MdmX inh – disrupts the human Mdm2-MdmX interaction; AID 485346; 330,000 tested, 3% active; inhibition, % at 8 µM; SaOS-2 split-luciferase Mdm2/MdmX complementation, luminescence; O15151+Q00987;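 active means inhibition of at least 50% at 8 µM in the primary screen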
Target sequence (O15151 whole entry, looked up): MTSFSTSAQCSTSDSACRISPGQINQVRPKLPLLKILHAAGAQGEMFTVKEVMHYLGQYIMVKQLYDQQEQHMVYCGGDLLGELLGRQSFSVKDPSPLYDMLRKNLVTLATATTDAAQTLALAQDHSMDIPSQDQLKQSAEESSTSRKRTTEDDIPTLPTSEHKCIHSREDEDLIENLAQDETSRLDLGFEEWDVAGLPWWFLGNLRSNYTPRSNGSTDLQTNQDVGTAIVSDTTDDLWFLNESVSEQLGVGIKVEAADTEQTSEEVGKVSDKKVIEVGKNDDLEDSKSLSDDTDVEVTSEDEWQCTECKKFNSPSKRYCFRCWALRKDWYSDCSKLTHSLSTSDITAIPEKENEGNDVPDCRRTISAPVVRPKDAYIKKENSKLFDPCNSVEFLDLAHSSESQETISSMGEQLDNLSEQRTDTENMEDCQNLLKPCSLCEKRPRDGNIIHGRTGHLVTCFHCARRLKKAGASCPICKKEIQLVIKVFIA
Target sequence (Q00987 whole entry, looked up): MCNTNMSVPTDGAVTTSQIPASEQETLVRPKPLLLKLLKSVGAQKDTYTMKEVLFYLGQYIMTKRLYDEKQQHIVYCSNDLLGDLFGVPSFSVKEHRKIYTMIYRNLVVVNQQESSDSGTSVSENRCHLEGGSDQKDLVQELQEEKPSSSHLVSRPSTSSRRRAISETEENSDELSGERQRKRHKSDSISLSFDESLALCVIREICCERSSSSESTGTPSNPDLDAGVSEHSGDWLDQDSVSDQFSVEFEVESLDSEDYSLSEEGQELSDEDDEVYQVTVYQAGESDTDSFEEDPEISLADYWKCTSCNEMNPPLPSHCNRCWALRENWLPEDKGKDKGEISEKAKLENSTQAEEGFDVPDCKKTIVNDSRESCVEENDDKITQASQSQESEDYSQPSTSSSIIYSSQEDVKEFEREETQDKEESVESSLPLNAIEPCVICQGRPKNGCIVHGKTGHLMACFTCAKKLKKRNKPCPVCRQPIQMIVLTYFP
* hit, by the source's call; ? = inconclusive; . = no result given.

SMILES | Beta cell apopt | T cruzi repl | SKKanGAS inh | CSC inhib | L major viab | Mdm2-MdmX inh
Cc1cc(NCc2ccccn2)n2ncc(-c3ccc(Cl)cc3)c2n1 | 59.7 | -3.4 | 82.2* | 58.7 | . | 48.9
COc1cccc2[nH]c3c(Cl)ncnc3c12 | 1.3 | 0.0 | -3.1 | 4.4 | 34.0 | 11.3
Cc1nc(NCCc2ccc(S(N)(=O)=O)cc2)c2c3c(sc2n1)CCC3 | 2.0 | 26.2 | -9.5 | -5.9 | 27.4 | 2.5
O=C(OCc1nnc(-c2ccc([N+](=O)[O-])cc2)o1)C1CCN(C(=O)c2ccc(F)cc2)CC1 | -3.1 | . | . | -8.8 | . | -19.7
Cc1cccc2cc(CN(Cc3cccs3)C3(c4nnnn4C4CCCC4)CCCC3)c(=O)[nH]c12 | -6.0 | 25.0 | 2.4 | 10.1 | 72.9* | 23.9
Fc1ccc(-c2csc3ncnc(Nc4ccc(N5CCOCC5)cc4)c23)cc1 | 8.3 | 20.1 | 2.2 | -6.2 | 65.5* | 9.4
Cc1ccc(S(=O)(=O)N(Cc2ccc(Cl)cc2)c2ccccc2C(=O)NCc2ccco2)cc1 | 7.7 | 29.0 | 8.2 | -16.2 | 58.1* | 11.5
CN(C)CCN(C(=O)/C=C/c1cccs1)c1nc2ccc(Br)cc2s1 | 7.0 | 27.9 | -1.2 | 20.1 | . | 27.1
COc1cc(NC(=O)c2cccs2)c(C(=O)OCC(=O)NC(C)c2ccccc2)cc1OC (stereo unspecified) | -0.9 | 2.3 | -6.6 | -14.8 | 1.8 | 14.6
CC1=C/C(=N\NC(=S)NCCc2ccccc2)CC(C)(C)C1 | 2.9 | 18.7 | 51.6* | 58.8 | 9.4 | -42.8
Cc1ccccc1NC(=S)N(Cc1cccnc1)Cc1ccco1 | -4.6 | 31.8 | 1.7 | -2.7 | 96.9* | -13.2
O=C(CN1CCc2ccccc2C1)Nc1ccccc1C(=O)NC1CC1 | . | . | . | . | . | 19.8
Cc1ccc(C)c(-c2csc(NC(=O)c3cnccn3)n2)c1 | 3.2 | 92.5* | 36.9 | 14.2 | 2.1 | 25.5
CCc1cc(C(=O)Nc2cc(S(=O)(=O)N(CC)CC)ccc2N2CCN(C)CC2)sc1C | 0.4 | 6.8 | -1.8 | -5.9 | . | 21.0
CCc1ccc(S(=O)(=O)/N=C2\C=C(Nc3cccc(C(=O)O)c3)C(=O)c3ccccc32)cc1 | 51.8 | -1.7 | 105.9* | . | . | 30.9
CN(C(=O)c1ccccc1C(=O)OCC(=O)NCc1ccccc1)C1CCCCC1 | -5.5 | -7.5 | 14.2 | -12.7 | 67.4* | -7.9
COc1ccc(-c2cc(C(F)(F)F)n3nc(C(=O)N4CCCCC4)cc3n2)cc1 | 2.0 | 19.8 | -3.8 | 0.7 | 23.5 | 5.7
Clc1nc(Nc2ccc(N3CCOCC3)cc2)c2ccccc2n1 | . | -20.9 | 1.3 | . | 19.0 | 18.0
Cc1ccc(C(=O)Nc2ccccc2N2CCOCC2)cc1S(=O)(=O)N1CCOCC1 | -0.5 | . | . | . | . | 31.3
N#CCn1c(CCl)nc2ccccc2c1=O | 4.0 | -1.1 | -3.9 | -2.7 | 83.7* | -4.0
O=S(=O)(c1ccc(OCC(O)CNC23CC4CC(CC(C4)C2)C3)c(Cl)c1)N1CCOCC1 (stereo unspecified) | -1.1 | 24.1 | 20.1 | 1.8 | 94.2* | 26.6
COc1ccc(NC(=O)CSc2nc3ccccc3c(=O)n2CCCN2CCC(C)CC2)c(OC)c1 | -5.7 | 26.0 | 1.4 | 12.2 | 55.2* | 34.0
CCOC(=O)c1cccnc1SCC(=O)N(CC)c1cccc(C)c1 | -14.2 | 10.3 | -7.0 | -4.0 | 91.2* | 14.9
CC1CN(CC(O)COc2ccc(C(C)C)cc2)CC(C)O1 (stereo unspecified) | -3.8 | -5.7 | -0.4 | 43.9 | 92.4* | 13.7
COC(=O)c1c(C)[nH]c(C(=O)OCC(=O)N(CC(C)C)c2c(N)n(Cc3ccccc3)c(=O)[nH]c2=O)c1C | 1.3 | 1.0 | 67.3* | -5.6 | . | 23.0
SMILES | Beta cell apopt | T cruzi repl | SKKanGAS inh | CSC inhib | L major viab | Mdm2-MdmX inh
O=C(N/C(=C\c1cccc([N+](=O)[O-])c1)C(=O)N1CCOCC1)c1ccco1 | -11.6 | 6.3 | 0.6 | . | . | 5.7
Cc1ccc(N2CCN(c3ncccc3[N+](=O)[O-])CC2)c(C)c1 | 2.0 | 15.6 | 16.9 | 16.1 | . | -1.5
CCN1CCN(C(=O)CCc2nc3ccccc3n2-c2ccccc2)CC1 | -15.5 | 3.5 | -6.6 | -11.6 | 57.5* | -2.2
O=C(c1ccco1)N1CCN(CC(O)COc2ccc3oc4ccccc4c3c2)CC1 (stereo unspecified) | 0.4 | 6.7 | -2.8 | -9.6 | 85.3* | 10.2
COc1ccc(C2C(C#N)=C(N)N(Nc3ccccc3)C3=C2C(=O)CC(C)(C)C3)cc1C (stereo unspecified) | -8.1 | 16.4 | 4.7 | 5.0 | 85.7* | -3.8
COc1cc(/C=C/C(=O)Nc2ccc(N3CCCCC3)c(S(=O)(=O)Nc3ccccc3Cl)c2)cc(OC)c1OC | -1.7 | ? | -9.1 | -12.0 | 53.2* | 23.4
Cc1nn(CC(=O)Nc2ccc3c(c2)CCC3)c(C)c1[N+](=O)[O-] | 1.9 | . | . | -1.8 | . | -11.6
CCCCc1nc2cc(C(=O)N3CCCC(OCCC)C3)ccc2o1 (stereo unspecified) | -5.5 | 7.9 | -3.2 | -8.3 | . | -43.5
O=C(NCc1cccs1)C1CCCN1C(=O)Nc1ccccc1[N+](=O)[O-] (stereo unspecified) | 5.2 | -5.9 | 0.5 | -7.4 | . | 21.2
COc1cc(OC)cc(-c2cc3nc(C)c(CCC(=O)Nc4nc(C)cs4)c(C)n3n2)c1 | 11.6 | 21.8 | 23.9 | -4.5 | -7.7 | 14.7
C/C(=N\NC(=O)c1nnn(-c2nonc2N)c1CSc1ccccc1)c1ccco1 | 2.2 | 10.5 | -2.4 | -2.0 | . | 23.5
CCOc1ccc(-c2ccc3nnc(SCC(=O)NCC4CCCO4)n3n2)cc1 (stereo unspecified) | . | -2.2 | 15.1 | -12.9 | . | 11.8
C/C(=N/Nc1nc(-c2ccccc2)cc(-c2ccc(F)cc2)n1)c1cccc(N)c1 | 79.0* | 25.3 | 14.6 | 42.7 | 41.5 | 41.6
CCNc1nc(NC(N)=S)nc(NC(C)(C)C)n1 | -1.7 | -0.7 | 1.1 | -12.4 | -0.9 | 11.5
Cc1ccc(NS(=O)(=O)c2cccc(C(=O)N/N=C/c3c(C)nn(-c4ccccc4)c3N3CCCC3)c2)c(C)c1 | 2.7 | 21.5 | 18.7 | -0.8 | 63.8* | 34.8
O=C(NC(=S)NCCN1CCOCC1)c1ccc(Cl)cc1Cl | . | 7.5 | -3.5 | -2.0 | 94.5* | 8.3
Cc1ccccc1C(=O)N1CCc2cc(-c3nc(NC(=O)Cc4ccc5c(c4)OCO5)sc3C)ccc21 | 5.0 | 47.0 | 32.9 | 0.5 | 98.8* | 34.8
CCCNC(=O)COC(=O)c1ccccc1C(=O)N(C)C1CCCCC1 | 2.4 | 12.0 | 4.9 | -5.8 | 1.2 | 4.5
CC[C@]1(C(=O)OC)[C@H]2C(=O)N(C)C(=O)[C@H]2[C@H]2CN(C)C(=NC)N21 | . | . | . | . | . | 6.2
O=C(OCCN1CCOCC1)c1ccc(OCCN2CCOCC2)cc1 | . | 9.4 | 8.6 | -6.4 | -2.3 | 22.7
CCOC(=O)Cc1c(C)nc2c(-c3cccc(Br)c3)c[nH]n2c1=O | 18.4 | -6.3 | 94.6* | -12.1 | -6.4 | 34.6
COc1ccc(C(c2nnnn2C2CCCC2)N2CCC(C)CC2)c(OC)c1 (stereo unspecified) | -4.5 | 35.8 | -3.1 | 10.3 | 99.3* | 13.1
COc1ccccc1OCCCCn1c(C(C)O)nc2ccccc21 (stereo unspecified) | -5.3 | -4.7 | -6.3 | -6.4 | . | 13.0
